Calls of active or inactive are those of the source. No cut-off for these calls is given here.
Assays:
[1] = Cytotoxicity against human HeLa cells; assay type: cell-based
Outline: (§1)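 MDCK, HEL and HeLa cultures run alongside the cytopathicity assays received graded compound levels up to 100 μM. Toxicity was scored as the minimum cytotoxic concentration, the lowest level causing a microscopically detectable change in cell morphology.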

[2] = Cytotoxicity against human HuH5.2 cells; assay type: cell-based, Huh-5-2
[3] = test system: Human respirovirus 3; assay: Antiviral activity against Parainfluenza 3 virus assessed as inhibition of virus-induced cytopathicity by cell based assay; assay type: functional, organism-based
[4] = test system: Mammalian orthoreovirus 1; assay: Antiviral activity against Reovirus 1 assessed as inhibition of virus-induced cytopathicity by cell based assay; assay type: functional, organism-based
[5] = test system: Sindbis virus; assay: Antiviral activity against Sindbis virus assessed as inhibition of virus-induced cytopathicity by cell based assay; assay type: functional, organism-based
[6] = test system: Coxsackievirus B4; assay: Antiviral activity against Coxsackievirus B4 assessed as inhibition of virus-induced cytopathicity by cell based assay; assay type: functional, organism-based; conditions: Enterovirus B
[7] = test system: Human immunodeficiency virus 1; assay: Antiviral activity against HIV1 3B infected in human CEM cells assessed as inhibition of syncytia formation after 4 days; assay type: functional, organism-based; conditions: Human immunodeficiency virus 1, 3B, CCRF-CEM, 96 h
Outline: (§2)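 Human CEM cells (~3 × 10^5 cells/mL) were infected with ~100 CCID50/mL of HIV-1(IIIB) or HIV-2(ROD) and seeded with compound dilutions. After 4 days at 37 °C, syncytia formation was scored microscopically.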

[8] = test system: Human immunodeficiency virus 2; assay: Antiviral activity against HIV2 ROD infected in human CEM cells assessed as inhibition of syncytia formation after 4 days; assay type: functional, organism-based; conditions: Human immunodeficiency virus 2, ISOLATE ROD, CCRF-CEM, 96 h; outline: as §2
[9] = test system: Human alphaherpesvirus 1; assay: Antiviral activity against Herpes simplex virus 1 KOS assessed as inhibition of virus-induced cytopathicity by cell based assay; assay type: functional, organism-based; conditions: Human alphaherpesvirus 1, KOS
[10] = test system: Human alphaherpesvirus 1; assay: Antiviral activity against thymidine kinase deficient ACV resistant Herpes simplex virus 1 KOS assessed as inhibition of virus-induced cytopathicity by cell based assay; assay type: functional, organism-based; conditions: Human alphaherpesvirus 1, KOS
[11] = test system: Feline coronavirus; assay: Antiviral activity against Feline coronavirus assessed as inhibition of virus-induced cytopathicity by cell based assay; assay type: functional, organism-based; conditions: Alphacoronavirus 1
[12] = test system: Felid alphaherpesvirus 1; assay: Antiviral activity against Feline herpes virus assessed as inhibition of virus-induced cytopathicity by cell based assay; assay type: functional, organism-based
[13] = test system: Human alphaherpesvirus 2; assay: Antiviral activity against Herpes simplex virus 2 assessed as inhibition of virus-induced cytopathicity by cell based assay; assay type: functional, organism-based
[14] = test system: Cytomegalovirus; assay: Antiviral activity against Cytomegalovirus assessed as inhibition of virus-induced cytopathicity by cell based assay; assay type: functional, organism-based; conditions: Human betaherpesvirus 5
[15] = Cytotoxicity against human HEL cells; assay type: cell-based; outline: as §1
[16] = Cytotoxicity against MDCK cells; assay type: cell-based, Canis lupus familiaris; conditions: dog; outline: as §1
[17] = test system: Respiratory syncytial virus; assay: Antiviral activity against Respiratory syncytial virus Long infected in human HeLa cells assessed as inhibition of virus-induced cytopathicity; assay type: functional, organism-based
[18] = test system: Vesicular stomatitis virus; assay: Antiviral activity against Vesicular stomatitis virus infected in human HeLa cells assessed as inhibition of virus-induced cytopathicity; assay type: functional, organism-based
[19] = test system: Vaccinia virus; assay: Antiviral activity against Vaccinia virus lederle infected in human HEL cells assessed as inhibition of virus-induced cytopathicity; assay type: functional, organism-based; conditions: Orthopoxvirus vaccinia
[20] = test system: Hepatitis C virus; assay: Antiviral activity against HCV infected in human HuH5.2 cells carrying subgenomic HCV replicon assessed as inhibition of replicon replication by luciferase reporter gene assay; assay type: functional, organism-based, Hepacivirus hominis; conditions: Huh-5-2
Outline: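 Huh 5-2 cells are Huh 7 cells carrying the subgenomic replicon I389luc-ubi-neo/NS3-3′/5.1. They were maintained in DMEM with 10% heat-inactivated FCS, non-essential amino acids, penicillin/streptomycin and 250 μg/mL G418. Cells were seeded at 5 × 10^3 cells/well in medium without G418 and exposed to compound.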

[21] = test system: Influenza A virus; assay: Antiviral activity against Influenza A virus H3N2 infected in MDCK cells assessed as inhibition of virus-induced cytopathicity; assay type: functional, organism-based
[22] = test system: Influenza B virus; assay: Antiviral activity against Influenza B virus infected in MDCK cells assessed as inhibition of virus-induced cytopathicity; assay type: functional, organism-based
[23] = test system: Vaccinia virus; assay: Ratio of compound EC50 over ribavirin EC50 for Vaccinia virus lederle; assay type: functional, Orthopoxvirus vaccinia
[24] = test system: Punta Toro virus; assay: Ratio of compound EC50 over ribavirin antiviral EC50 for Punta Toro virus; assay type: functional
[25] = test system: Respiratory syncytial virus; assay: Antiviral activity against Respiratory syncytial virus Long infected in human HeLa cells assessed as inhibition of virus-induced cytopathicity at 100 uM; assay type: functional, organism-based
Outline: (§3)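 Confluent monolayers (Vero for Punta Toro, HeLa for RSV strain Long) were infected with 100 CCID50 of virus. After 1–2 h adsorption, residual virus was removed and cells were incubated with the compound, 100 μM being the highest level tested. Cytopathicity was scored when untreated infected controls reached full cytopathic effect.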

[26] = test system: Vesicular stomatitis virus; assay: Antiviral activity against Vesicular stomatitis virus infected in human HeLa cells assessed as inhibition of virus-induced cytopathicity at 100 uM; assay type: functional, organism-based
[27] = test system: Vaccinia virus; assay: Antiviral activity against Vaccinia virus lederle infected in human HEL cells assessed as inhibition of virus-induced cytopathicity at 100 uM; assay type: functional, organism-based; conditions: Orthopoxvirus vaccinia
[28] = test system: Punta Toro virus; assay: Antiviral activity against Punta Toro virus infected in african green monkey Vero cells assessed as inhibition of virus-induced cytopathicity at 100 uM; assay type: functional, organism-based; outline: as §3
[29] = test system: Influenza A virus; assay: Antiviral activity against Influenza A virus H3N2 infected in MDCK cells assessed as inhibition of virus-induced cytopathicity at 100 uM; assay type: functional, organism-based
[30] = test system: Influenza B virus; assay: Antiviral activity against Influenza B virus infected in MDCK cells assessed as inhibition of virus-induced cytopathicity at 100 uM; assay type: functional, organism-based
[31] = test system: Punta Toro virus; assay: Antiviral activity against Punta Toro virus infected in african green monkey Vero cells assessed as inhibition of virus-induced cytopathicity; assay type: functional, organism-based

| Structure (SMILES) | MCC [1] [µM] | MCC [2] [µM] | EC50 [3] [µM] | EC50 [4] [µM] | EC50 [5] [µM] | EC50 [6] [µM] | EC50 [7] [µM] | EC50 [8] [µM] | EC50 [9] [µM] | EC50 [10] [µM] | EC50 [11] [µM] | EC50 [12] [µM] | EC50 [13] [µM] | EC50 [14] [µM] | MCC [15] [µM] | MCC [16] [µM] | EC50 [17] [µM] | EC50 [19] [µM] | EC50 [20] [µM] | EC50 [21] [µM] | other results |
| --- | --- | --- | --- | --- | --- | --- | --- | --- | --- | --- | --- | --- | --- | --- | --- | --- | --- | --- | --- | --- | --- |
| C[C@H](NP(=O)(OC[C@H]1O[C@@H](n2cnc(C(N)=O)n2)[C@H](O)[C@@H]1O)Oc1cccc2ccccc12)C(=O)OCc1ccccc1 (stereo not given in full) | > 100 | > 100 | > 100 | > 100 | > 100 | > 100 | > 100 | > 100 | > 100 | > 100 | > 100 | > 100 | > 100 | > 100 | > 100 | > 100 | 45 | 100 | 68 | 18 | EC50 [18]: 20 µM; EC50 [22]: 14 µM |
| NC(=O)c1ncn([C@@H]2O[C@H](COP(=O)(NCC(=O)OCc3ccccc3)Oc3cccc4ccccc34)[C@@H](O)[C@H]2O)n1 (stereo not given in full) | > 100 | > 100 | > 100 | > 100 | > 100 | > 100 | > 100 | > 100 | > 100 | > 100 | > 100 | > 100 | > 100 | > 100 | > 100 | > 100 | 58 | 20 |  | > 20 | Ratio [23]: 3; Ratio [24]: 3; MCC [20]: > 100 µM; EC50 [22]: > 20 µM |
| NC(=O)c1ncn([C@@H]2O[C@H](COP(=O)(N[C@@H](Cc3ccccc3)C(=O)OCc3ccccc3)Oc3cccc4ccccc34)[C@@H](O)[C@H]2O)n1 (stereo not given in full) | > 100 | > 100 | > 100 | > 100 | > 100 | > 100 | > 100 | > 100 | > 100 | > 100 | > 100 | > 100 | > 100 | > 100 | > 100 | > 100 | > 20 | 100 | > 70 | > 100 | inhibition [25]: inactive; inhibition [26]: inactive; inhibition [27]: inactive; inhibition [28]: inactive; inhibition [29]: inactive; inhibition [30]: inactive; EC50 [18]: > 20 µM; EC50 [22]: > 100 µM |
| NC(=O)c1ncn([C@@H]2O[C@H](CO)[C@@H](O)[C@H]2O)n1 [RIBAVIRIN] | > 100 | > 100 |  |  |  |  |  |  |  |  |  |  |  |  | > 100 | > 100 | 19 |  | 87 |  | EC50 [31]: 183 µM |
